These results are taken from BindingDB's records for doi:10.1016/j.bmcl.2014.05.064 (The University of Tokyo, 2014).

The target in this test is T1, NPC intracellular cholesterol transporter 1 [I1061T] (Homo sapiens, UniProt O15118, I1061T).
T1 construct: gene NPC1
T1 sequence (O15118 23-1278 I1061T limits assumed): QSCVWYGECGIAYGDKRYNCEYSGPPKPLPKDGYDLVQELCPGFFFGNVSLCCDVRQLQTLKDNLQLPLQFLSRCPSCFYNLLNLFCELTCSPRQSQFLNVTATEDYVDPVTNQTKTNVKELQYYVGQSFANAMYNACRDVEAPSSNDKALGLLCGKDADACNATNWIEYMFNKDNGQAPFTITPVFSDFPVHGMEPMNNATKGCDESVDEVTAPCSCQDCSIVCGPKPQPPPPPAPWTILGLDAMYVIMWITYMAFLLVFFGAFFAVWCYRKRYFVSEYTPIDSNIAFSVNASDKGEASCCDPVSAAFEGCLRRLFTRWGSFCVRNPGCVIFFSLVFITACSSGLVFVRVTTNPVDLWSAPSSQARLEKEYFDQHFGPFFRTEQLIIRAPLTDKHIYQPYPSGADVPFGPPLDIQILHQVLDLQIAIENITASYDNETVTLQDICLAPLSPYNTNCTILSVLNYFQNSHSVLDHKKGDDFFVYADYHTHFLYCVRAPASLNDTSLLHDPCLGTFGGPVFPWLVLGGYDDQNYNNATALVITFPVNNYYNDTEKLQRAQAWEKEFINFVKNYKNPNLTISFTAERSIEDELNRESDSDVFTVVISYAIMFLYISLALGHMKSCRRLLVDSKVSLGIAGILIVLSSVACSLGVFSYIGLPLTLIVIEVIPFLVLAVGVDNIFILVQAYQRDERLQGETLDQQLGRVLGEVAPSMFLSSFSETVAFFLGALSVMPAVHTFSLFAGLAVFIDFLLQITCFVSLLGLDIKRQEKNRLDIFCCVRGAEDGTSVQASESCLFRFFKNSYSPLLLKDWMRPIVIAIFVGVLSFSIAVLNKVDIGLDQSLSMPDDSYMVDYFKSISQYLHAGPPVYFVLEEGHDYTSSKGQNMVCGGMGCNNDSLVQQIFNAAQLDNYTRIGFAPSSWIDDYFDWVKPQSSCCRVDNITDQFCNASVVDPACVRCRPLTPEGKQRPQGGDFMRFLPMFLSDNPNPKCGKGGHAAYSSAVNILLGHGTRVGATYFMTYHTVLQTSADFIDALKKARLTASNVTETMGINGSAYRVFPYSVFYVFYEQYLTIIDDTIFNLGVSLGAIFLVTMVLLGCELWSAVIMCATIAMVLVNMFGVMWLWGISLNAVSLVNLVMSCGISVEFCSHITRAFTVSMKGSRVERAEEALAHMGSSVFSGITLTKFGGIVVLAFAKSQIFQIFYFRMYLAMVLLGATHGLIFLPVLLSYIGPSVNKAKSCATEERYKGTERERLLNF
Nature of the test: Binding affinity to FLAG/tGFP-tagged NPC1 I1061T mutant (unknown origin) expressed in HEK293 cells assessed as localization after 24 hrs by fluorescence microscopy. Summed up: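 HEK293 cells stably expressing NPC1 I1061T-tGFP were exposed to compound for 24 h, fixed, and nuclei stained with Hoechst 33342. In the images, each cell was scored by tGFP pattern: ER 0, mixed ER+vesicle 0.5, vesicular 1. Scores were averaged to give the vesicular-localization percentage, and EC50 was taken from concentration-response. Data are mean ± standard deviation of three independent experiments.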
The EC50 is the concentration needed to bring the measured effect to its halfway point. As for `C[C@H](CCC(=O)N(C)C)[C@H]1CC[C@H]2[C@@H]3CC=C4C[C@@H](O)CC[C@]4(C)[C@H]3CC[C@]12C` [(4R)-4-[(1S,2R,5S,10S,11S,14R,15R)-5-hydroxy-2,15-dimethyltetracyclo[8.7.0.0^{2,7}.0^{11,15}]heptadec-7-en-14-yl]-N,N-dimethylpentanamide], the 50% effective concentration (EC50) was 3100 nM.
`C[C@H](CCCC(C)(C)O)[C@H]1CC[C@H]2[C@@H]3C[C@@H](O)[C@@]4(O)C[C@@H](O)CC[C@]4(C)[C@H]3CC[C@]12C`: the EC50 turned out to be 1700 nM.
Consider `C[C@H](CCCC(C)(C)O)[C@H]1CC[C@H]2[C@@H]3CC=C4C[C@@H](OCC(=O)N5CCOCC5)CC[C@]4(C)[C@H]3CC[C@]12C`, for which the EC50 was 880 nM.
The same measure for `C[C@]12CC[C@H](O)CC1=CC[C@@H]1[C@@H]2CC[C@]2(C)C(=O)CC[C@@H]12` [Prasterone]: > 10000 nM.
Next, `CC(C)CCC[C@@H](C)[C@H]1CC[C@H]2[C@@H]3C(=O)C=C4C[C@@H](O)CC[C@]4(C)[C@H]3CC[C@]12C` [CHEBI:64294]: 8700 nM; `CC(C)CCC[C@@H](C)[C@H]1CC[C@H]2[C@@H]3CC(=O)[C@@]4(O)C[C@@H](O)CC[C@]4(C)[C@H]3CC[C@]12C`: 1700 nM.
The same measure for `CC(C)C(=O)NC[C@@H](C)[C@H]1CC[C@H]2[C@@H]3C[C@@H](O)[C@@]4(O)C[C@@H](OCC(=O)N5CCOCC5)CC[C@]4(C)[C@H]3CC[C@]12C`: 370 nM; for `CCN(CC)CCO[C@H]1CC[C@@]2(C)C(=CC[C@H]3[C@@H]4CC[C@H]([C@H](C)CCCC(C)(C)O)[C@@]4(C)CC[C@@H]32)C1`: 9900 nM.
With `CCN(CC)C(=O)CO[C@H]1CC[C@@]2(C)C(=CC[C@H]3[C@@H]4CC[C@H]([C@H](C)CCCC(C)(C)O)[C@@]4(C)CC[C@@H]32)C1`, the EC50 was 4800 nM.
Next, `CC(C)CCC[C@@H](C)[C@H]1CC[C@H]2[C@@H]3C[C@@H](O)[C@@]4(O)C[C@@H](OCC(=O)N5CCCCC5)CC[C@]4(C)[C@H]3CC[C@]12C`: 1800 nM; `C[C@H](CNC(=O)c1cc(C(F)(F)F)cc(C(F)(F)F)c1)[C@H]1CC[C@H]2[C@@H]3C[C@@H](O)[C@@]4(O)C[C@@H](OCC(=O)N5CCOCC5)CC[C@]4(C)[C@H]3CC[C@]12C`: 86 nM; `CC(C)CCC[C@@H](C)[C@H]1CC[C@H]2[C@@H]3C[C@@H](O)[C@@]4(O)C[C@@H](O)CC[C@]4(C)[C@H]3CC[C@]12C` [CHEBI:28082]: 1700 nM.
Next, `C[C@H](CNC(=O)N(C)C)[C@H]1CC[C@H]2[C@@H]3C[C@@H](O)[C@@]4(O)C[C@@H](OCC(=O)N5CCOCC5)CC[C@]4(C)[C@H]3CC[C@]12C`: 6800 nM; `C[C@H](CCCC(C)(C)O)[C@H]1CC[C@H]2[C@@H]3C(=O)C=C4C[C@@H](O)CC[C@]4(C)[C@H]3CC[C@]12C`: 1500 nM.
Next, `C[C@H](CCCC(C)(C)O)[C@H]1CC[C@H]2[C@@H]3CC=C4C[C@@H](O)CC[C@]4(C)[C@H]3CC[C@]12C` [(1S,2R,5S,10S,11S,14R,15R)-14-[(2R)-6-hydroxy-6-methylheptan-2-yl]-2,15-dimethyltetracyclo[8.7.0.0^{2,7}.0^{11,15}]heptadec-7-en-5-ol]: 3300 nM; `CC(C)CCC[C@@H](C)[C@H]1CC[C@H]2[C@@H]3[C@@H](O)C=C4C[C@@H](O)CC[C@]4(C)[C@H]3CC[C@]12C` [CHEBI:42989]: 3400 nM; `CC(C)CCC[C@@H](C)[C@H]1CC[C@H]2[C@@H]3C(=O)C=C4C[C@@H](OCC(=O)N5CCOCC5)CC[C@]4(C)[C@H]3CC[C@]12C`: 290 nM.
Consider `CC(C)CCC[C@@H](C)[C@H]1CC[C@H]2[C@@H]3C[C@@H](O)[C@@]4(O)C[C@@H](OCCN5CCOCC5)CC[C@]4(C)[C@H]3CC[C@]12C`, for which the EC50 worked out at 1000 nM.
The same measure for `CC(C)CCC[C@@H](C)[C@H]1CC[C@H]2[C@@H]3C[C@@H](O)[C@@]4(O)C[C@@H](OCC(N)=O)CC[C@]4(C)[C@H]3CC[C@]12C`: 840 nM; for `CC(C)CCC[C@@H](C)[C@H]1CC[C@H]2[C@@H]3C[C@@H](O)[C@@]4(O)C[C@@H](OCC(=O)N(CCO)CCO)CC[C@]4(C)[C@H]3CC[C@]12C`: 560 nM.
Next, `CC(C)CCC[C@@H](C)[C@H]1CC[C@H]2[C@@H]3[C@@H](O)C=C4C[C@@H](OCCO)CC[C@]4(C)[C@H]3CC[C@]12C`: 3400 nM; `CC(C)CCC[C@@H](C)[C@H]1CC[C@H]2[C@@H]3[C@@H](O)C=C4C[C@@H](OCC(=O)N5CCOCC5)CC[C@]4(C)[C@H]3CC[C@]12C`: 360 nM; `C[C@H](CCCC(C)(C)O)[C@H]1CC[C@H]2[C@@H]3[C@@H](O)C=C4C[C@@H](O)CC[C@]4(C)[C@H]3CC[C@]12C`: 1900 nM.
Take `C[C@H](COc1cc(C(F)(F)F)cc(C(F)(F)F)c1)[C@H]1CC[C@H]2[C@@H]3C[C@@H](O)[C@@]4(O)C[C@@H](OCC(=O)N5CCOCC5)CC[C@]4(C)[C@H]3CC[C@]12C`: the EC50 was > 10000 nM.
The same measure for `CC(C)CCC[C@@H](C)[C@H]1CC[C@H]2[C@@H]3C[C@@H](O)[C@@]4(O)C[C@@H](OCC(=O)N5CCOCC5)CC[C@]4(C)[C@H]3CC[C@]12C`: 150 nM; for `CC(C)CCC[C@@H](C)[C@H]1CC[C@H]2[C@@H]3[C@@H](O)C=C4C[C@@H](OC(=O)N5CCOCC5)CC[C@]4(C)[C@H]3CC[C@]12C`: 6100 nM; for `CC[C@H](/C=C/[C@@H](C)[C@H]1CC[C@H]2[C@@H]3C[C@@H](O)[C@@]4(O)C[C@@H](OCC(=O)N5CCOCC5)CC[C@]4(C)[C@H]3CC[C@]12C)C(C)C`: 360 nM.
The same measure for `CC(C)CCC[C@@H](C)[C@H]1CC[C@H]2[C@@H]3CC(=O)[C@H]4C[C@@H](O)CC[C@]4(C)[C@H]3CC[C@]12C` [5alpha-CHOLESTAN-3beta-OL-6-ONE]: 3400 nM; for `C[C@H](CCCC(C)(C)O)[C@H]1CC[C@H]2[C@@H]3CCC4=CC(=O)CC[C@]4(C)[C@H]3CC[C@]12C`: 4000 nM.
For `C[C@H](CCCC(C)(C)O)[C@H]1CC[C@H]2[C@@H]3CC=C4C[C@@H](OCC(=O)N(C)C)CC[C@]4(C)[C@H]3CC[C@]12C`, the EC50 worked out at 1400 nM.
The same measure for `CCN(CC)C(=O)CC[C@@H](C)[C@H]1CC[C@H]2[C@@H]3CC=C4C[C@@H](O)CC[C@]4(C)[C@H]3CC[C@]12C`: 1700 nM.
Next, `CC(C)CC[C@H](O)[C@@H](C)[C@H]1CC[C@H]2[C@@H]3CC=C4C[C@@H](O)CC[C@]4(C)[C@H]3CC[C@]12C` [(1S,2R,5S,10S,11S,14R,15S)-14-[(2S,3S)-3-hydroxy-6-methylheptan-2-yl]-2,15-dimethyltetracyclo[8.7.0.0^{2,7}.0^{11,15}]heptadec-7-en-5-ol]: 2900 nM.
For `CC(C)CCC[C@@H](C)[C@H]1CC[C@H]2[C@@H]3CC[C@@]4(O)[C@@H](O)[C@@H](O)CC[C@]4(C)[C@H]3CC[C@]12C` [Cholestane-3b,4b,5a-triol], the 50% effective concentration (EC50) is 4300 nM.
